bCat KO growth: beta-catenin-lacking colon tumor cell growth suppression. HCT116 beta-catenin knockout viability, CellTiter-Glo, 60 h; active compounds read low. viability, % at 10 µM. 1.5% of 140,000 active. AID 818;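 active = viability at or under a set limit, the compound median less 4 SD, cut at about 6% in these data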;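 note: 0% = Hyamine 1622 control at 20 µM and 100% = untreated cell control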
HCT116 PTEN-null: growth suppressors of cells with PTEN tumor suppressor deletion; HCT116 PTEN-null viability, CellTiter-Glo, 60 h; active compounds read low; viability, % at 10 µM; 1.2% of 140,000 active; AID 827;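 active = viability at or below a set limit, 4 SD under the median of all tested compounds, cut at about 3.7% in these data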;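 note: PTEN knockout HCT116 line with beta catenin targeted HCT116 as companion control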
HUVEC prolif 384: blocks proliferation of human endothelial cells; 1.1% of 86,000 active; HUVEC proliferation, CellTiter-Glo luminescence, 72 h; active compounds read low; viability, % at 10 µM (by protocol); AID 648;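 active = viability at or below 30%; inactive = viability above 30%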;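 note: 100% = median luminescence of DMSO-only cell control wells on each plate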
Lung fibro prol: blocks proliferation of human lung fibroblasts; 1.1% of 85,000 active; AID 719; viability, % at 10 µM; LL 47 human lung fibroblast viability, ATP luminescence; active compounds read low;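 active = viability at or below 50% in the single dose screen; inactive = viability above 50%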;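 note: compound exposure lasted 72 h before the ATP readout; 100% = median luminescence of untreated cell-only wells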
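test system = LL 47 human lung fibroblasts | amount = 1,150 fibroblasts seeded per well | medium = 15% FBS in IMEM | times = overnight cell rest, 72 h compound treatment at 37 °C | measured by = CellTiter-Glo luminescence measuring cellular ATP | read-out = viability percentage against median untreated-cell control | benchmarks = cell-only wells, no compound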
H69AR growth 86K: growth inhibitors of human H69AR lung tumor cells; viability, % at 10 µM; H69AR lung tumor viability, ATP luminescence, 72 h; active compounds read low; 6% of 85,000 active;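 active = viability at or below 40%; inactive = viability above 40%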;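 note: multidrug resistant small cell line overexpressing MRP-1 efflux transporter; 100% = mean luminescence of untreated control wells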
An asterisk follows results filed as active. This excerpt belongs to a sample that is enriched for hits.

What do the screens show for `CSc1ccc(/C=N/n2c(C)cc(C)cc2=O)cc1`?
bCat KO growth: 91; HCT116 PTEN-null: 108; HUVEC prolif 384: 100; Lung fibro prol: 100; H69AR growth 86K: 101

What do the screens show for `COc1ccc(S(=O)(=O)N(C(C)=O)c2ccc(OC(C)=O)c3ccccc23)cc1[N+](=O)[O-]`?
bCat KO growth: 2.0*; HCT116 PTEN-null: 2.8*

How did COc1ccc(OC)c(-c2cc(C(=O)N3CCN(c4ncccn4)CC3)c3ccccc3n2)c1 do in these assays?
bCat KO growth: 76; HCT116 PTEN-null: 63; HUVEC prolif 384: 58; Lung fibro prol: 88; H69AR growth 86K: 30*

Results for Cc1ccc(Cl)cc1N1CCN(C(=O)Cc2cn(C)c3ccccc23)CC1 ?
bCat KO growth: 56; HCT116 PTEN-null: 51; HUVEC prolif 384: 77; Lung fibro prol: 83; H69AR growth 86K: 34*

What do the screens show for `Cc1nc2ccccc2nc(C)c1=NO`?
bCat KO growth: 82; HCT116 PTEN-null: 99; HUVEC prolif 384: 95; Lung fibro prol: 93; H69AR growth 86K: 27*

What do the screens show for `CN(C)S(=O)(=O)c1ccc(S(=O)(=O)Nc2ccc3c(c2)oc2ccccc23)cc1`?
bCat KO growth: 96; HCT116 PTEN-null: 89; HUVEC prolif 384: 73; Lung fibro prol: 102; H69AR growth 86K: 85

Results for CCCC(C(=O)NC1CCCC1)N(C(=O)Cn1nnc(-c2ccc(C)o2)n1)c1ccccc1OC (stereo not given) ?
bCat KO growth: 80; HCT116 PTEN-null: 79; HUVEC prolif 384: 104; Lung fibro prol: 93; H69AR growth 86K: 95

How did O=C(Cn1cnc2sc(-c3ccccc3)cc2c1=O)NCc1ccco1 do in these assays?
bCat KO growth: 49; HCT116 PTEN-null: 45; HUVEC prolif 384: 54; Lung fibro prol: 68; H69AR growth 86K: 26*

What do the screens show for `COc1ccc(OC)c(-n2nnnc2SCC(=O)Nc2ccc3c(c2)OCCO3)c1`?
bCat KO growth: 102; HCT116 PTEN-null: 102; HUVEC prolif 384: 18*; Lung fibro prol: 82; H69AR growth 86K: 43

How did COCc1cc(C)nc(N2CCc3ccccc32)c1C#N do in these assays?
bCat KO growth: 91; HCT116 PTEN-null: 80; HUVEC prolif 384: 96; Lung fibro prol: 103; H69AR growth 86K: 31*

Results for COc1ccc(/C=C/c2cc(-c3ccc(C)cc3)o[n+]2C)cc1 ?
bCat KO growth: 1.2*; HCT116 PTEN-null: 1.5*

Results for COc1ccc(C)cc1NC(=O)CC(O)(C(F)(F)F)C(F)(F)F ?
bCat KO growth: 96; HCT116 PTEN-null: 90; HUVEC prolif 384: 87; Lung fibro prol: 97; H69AR growth 86K: 74

How did COCCn1c(-c2ccc(OC(F)(F)C(F)C(F)(F)F)cc2)nc2c1c(=O)[nH]c(=O)n2CC(C)C (stereo not given) do in these assays?
bCat KO growth: 65; HCT116 PTEN-null: 58; HUVEC prolif 384: 105; Lung fibro prol: 94; H69AR growth 86K: 39*

How did COc1ccc(OC)c(N=CC2=C(O)CC(C)(C)CC2=O)c1 do in these assays?
bCat KO growth: 88; HCT116 PTEN-null: 86; HUVEC prolif 384: 96; Lung fibro prol: 97; H69AR growth 86K: 94

Results for NC(=O)SCC(=O)Nc1ccc(Cl)c(Cl)c1 ?
bCat KO growth: 1.1*; HCT116 PTEN-null: 1.4*; HUVEC prolif 384: 65; Lung fibro prol: 95; H69AR growth 86K: 11*

Results for COCCN(C(=O)CCC(=O)Nc1cccnc1)C(C(=O)NC1CCCCC1)c1ccccc1 (stereo not given) ?
bCat KO growth: 84; HCT116 PTEN-null: 89; HUVEC prolif 384: 105; Lung fibro prol: 100; H69AR growth 86K: 88

How did Cn1c(=O)c2c(SCC(=O)NCC3CCCO3)nc(-c3cccs3)nc2n(C)c1=O (stereo not given) do in these assays?
HUVEC prolif 384: 89; Lung fibro prol: 96; H69AR growth 86K: 29*

How did COc1ccc(-c2c(-c3ccc(O)cc3O)n[nH]c2C)cc1OC do in these assays?
bCat KO growth: 41; HCT116 PTEN-null: 32; HUVEC prolif 384: 67; Lung fibro prol: 80; H69AR growth 86K: 21*

What do the screens show for `CCc1cc2c(=O)n(Cc3ccco3)c(SCC(=O)N3CCCc4ccccc43)nc2s1`?
bCat KO growth: 61; HCT116 PTEN-null: 60; HUVEC prolif 384: 90; Lung fibro prol: 89; H69AR growth 86K: 102

Results for COc1cccc(N2CCN(C(=O)c3[nH]c(C)c(C(C)=O)c3C)CC2)c1 ?
bCat KO growth: 26; HCT116 PTEN-null: 26; HUVEC prolif 384: 44; Lung fibro prol: 54; H69AR growth 86K: 21*

Results for CCN(CC)c1ccc(N=Cc2ccccc2[N+](=O)[O-])cc1 ?
bCat KO growth: 46; HCT116 PTEN-null: 53

Results for C=CCn1c(SCc2csc(C)n2)nc2sc3c(c2c1=O)CCCC3 ?
bCat KO growth: 66; HCT116 PTEN-null: 73; HUVEC prolif 384: 61; Lung fibro prol: 86; H69AR growth 86K: 75

Source: PubChem
